Diaph inh CS: diaphorase inhibitors and chemical oxidizers, primary screen, counter-screen for diaphorase-coupled primary assays, biochemical, uHTS, resorufin fluorescence | diaphorase resazurin-to-resorufin fluorescence, NADH, 16 min; bacterial (C. kluyveri) enzyme, not human | 190,000 tested, 0.69% active | inhibition, % at 20 µM;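 active means primary screen inhibition at 20 µM above a set limit, cut at about 50% in these data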;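 further: plate controls were DMSO with full reaction for no effect and wells lacking NADH for full effect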
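Test system: diaphorase enzyme from Clostridium kluyveri; amount: diaphorase at 0.14 U/mL in enzyme working solution; detection: fluorescence of resorufin formed from resazurin, Ex 544/Em 590 nm; times: reaction incubation of 16 min at room temperature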
G6PDH CS: L. mesenteroides G6PDH inhibitors, counter-screen for G6PDH-coupled screening assays, biochemical, Leuconostoc mesenteroides enzyme; glucose-6-phosphate dehydrogenase [Leuconostoc mesenteroides]; AID 1020, 2008; Purified L. mesenteroides G6PDH, diaphorase/resazurin coupled fluorescence, 45 min; inhibition, % at 5 µM; 200,000 tested, 0.12% active; in the data active means inhibition above about 50%
FLuc inh counter: firefly luciferase enzyme inhibitors, primary screen, artefact control for luciferase-based inhibitor screens, biochemical, luminescence, ATPLite; Luciferin 4-monooxygenase (Photinus pyralis), P08659; 10 min; inhibition, % at 10 µM; 200,000 tested, 1.5% active; AID 1006, 2008;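 active means inhibition above about 50% when tested at 10 µM, limit read from the data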
Target sequence (P08659 whole entry, looked up): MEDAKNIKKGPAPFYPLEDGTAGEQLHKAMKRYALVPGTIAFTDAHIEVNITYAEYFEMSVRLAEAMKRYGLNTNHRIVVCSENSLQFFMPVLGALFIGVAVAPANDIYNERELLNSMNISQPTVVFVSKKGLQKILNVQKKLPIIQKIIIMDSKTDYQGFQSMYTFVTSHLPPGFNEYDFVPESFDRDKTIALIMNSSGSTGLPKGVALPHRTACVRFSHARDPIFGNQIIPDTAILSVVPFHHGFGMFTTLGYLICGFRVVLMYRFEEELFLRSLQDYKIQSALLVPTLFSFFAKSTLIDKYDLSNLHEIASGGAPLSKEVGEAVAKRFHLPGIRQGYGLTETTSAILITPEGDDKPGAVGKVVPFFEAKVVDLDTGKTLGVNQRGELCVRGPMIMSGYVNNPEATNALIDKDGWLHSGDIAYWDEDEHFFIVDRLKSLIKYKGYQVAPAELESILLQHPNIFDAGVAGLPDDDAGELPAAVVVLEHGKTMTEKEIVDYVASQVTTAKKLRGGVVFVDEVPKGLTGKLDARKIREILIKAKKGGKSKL
Diaph act CS: compounds boosting diaphorase resazurin reduction – biochemical, uHTS, resorufin fluorescence, counter-screen for diaphorase-coupled primary assays, primary screen | Diaphorase/resazurin coupled assay, 16 min; stronger effect = higher value; 1 = vehicle wells, 0 = NADH-free wells | activation factor at 20 µM | 190,000 tested, 0.005% active;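 active means diaphorase activity raised at least twofold by the compound at 20 µM; inactive means activation factor below 2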
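Material: Purified diaphorase enzyme from Clostridium kluyveri | Buffer or medium: 50 mM HEPES pH 7.4 with 4.542 mM MgCl2, 0.005% Tween 20 | Times: 16 min enzyme reaction, ambient temperature | Signal: Red resorufin fluorescence at 544/590 nm excitation/emission | Measure: Increased resorufin signal from activators or reducing compounds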
FLuc act counter: FLuc activators, initial screening, artefact control for FLuc-dependent activation tests, biochemical, ATPlite luminescence. 200,000 tested, under 10 active. Luciferin 4-monooxygenase (Photinus pyralis), P08659. ATPlite luciferase biochemical, 10 min; 0 = ATP-free wells, 1 = DMSO control. AID 1027, 2008. activation factor at 10 µM;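 active means luciferase activation factor, scaled between plate controls, of at least 2 with compound at 10 µM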
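test system = cell-free luciferase reagent | medium = PBS as buffer for the ATP substrate | dosing = test compounds dosed from 2 mM stocks in 100% DMSO | incubation = 10 min at ambient temperature | detection = luminescence measurement of luciferase light output | benchmarks = low control with PBS replacing ATP, high control enzyme plus ATP without compound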
* hit, by the source's call. In the library only some 2.3% were active in any assay of this set; here they are far more common.

SMILES	Diaph inh CS	G6PDH CS	FLuc inh counter	Diaph act CS	FLuc act counter
COCCn1c(C)cc(C(=O)COC(=O)c2ccc(Br)o2)c1C	12.8	2.5	80.0*	0.9	0.2
c1cc2cn[nH]c2cc1NC1CCCCCC1	72.2*	32.9	1.1	0.3	1
O=C(Nc1ccc(F)cc1)C1C(c2ccccc2)C1(Cl)Cl (configuration not stated)	31.0	12.7	-4.3	0.7	1
COc1ccc(N/C=C2\CCOC2=O)cc1	9.0	7.7	-5.9	0.9	1.1
Cc1cc(/C=C2/C(=O)NN(c3ccccc3)C2=O)c(C)n1-c1cccc(O)c1	22.0	-19.4	93.8*	0.8	0.1
CC1=NN(C(C#N)c2cccc([N+](=O)[O-])c2)C(C)(C)C1 (configuration not stated)	4.0	2.1	-5.6	1	1.1
COC(=O)c1cc(C#N)c(Oc2ccc(F)cc2)nc1C	19.6	-0.5	-3.1	0.8	1
CS(=O)(=O)c1ccc2nc(NC(=O)c3cc(-c4ccccc4)nn3-c3ccccc3)sc2c1	19.6	20.0	-0.5	0.8	1
CC(=O)Nc1cccc(C(=O)OCC(=O)c2ccccc2Cl)c1	6.7	10.6	82.3*	0.9	0.2
CCCn1c(SCC(=O)OCC)nc(C(F)(F)F)cc1=O	5.8	0.3	-0.9	0.9	1
CN(C)c1ccc(-c2nc3ccccn3c2/N=C/c2ccc(Br)cc2)cc1	7.8	-2.4	94.3*	0.9	0.1
Cn1c(O)c(C2=c3ccccc3=NC2=O)[nH]c1=S	-4.9	-4.7	4.4	1	1
COc1ccc2nc(Cl)c(/C=N/Nc3ccccn3)cc2c1	-26.8	0.0	79.2*	1.3	0.2
Cc1ccc(NC(=O)/C=C/c2ccco2)nc1	16.9	-8.1	61.9*	0.8	0.4
O=C(N/N=C/c1ccc(F)cc1)c1ccc(Br)cc1	9.3	4.1	18.9	0.9	0.8
CCOC(=O)c1c(C)oc2c1c(C(c1cccnc1)N1CCN(C)CC1)c(O)c1ccccc12 (configuration not stated)	28.8	30.7	-2.4	0.7	1
CCCOc1cccc(-c2cc(C(=O)NNC(=S)NCC)c3ccccc3n2)c1	-1.4	0.1	47.9	1	0.5
CCCOc1ccc(N2CC(C(=O)Nc3ccc(N4CCOCC4)cc3)CC2=O)cc1 (configuration not stated)	-2.0	-4.1	-4.0	1	1
Cc1cccc(-n2c(=S)[nH]c3sc4c(c3c2=O)CCc2ccccc2-4)c1	69.8*	0.4	-1.5	0.3	1
Cc1cc(C)c(NN=c2c(=O)c3ccccc3c2=O)c(C)c1	3.6	-0.6	23.2	1	0.8
CCc1c(C(=O)NN2C(=O)C3CCCCC3C2=O)csc1C (configuration not stated)	2.5	2.9	8.9	1	0.9
CCOc1ccc(C(=O)Nc2ccccc2C(=O)O)cc1	-14.3	9.1	92.6*	1.1	0.1
Nc1nonc1-c1nc2ccccc2n1CC(=O)N/N=C/c1ccc(-c2cccc(C(=O)O)c2)o1	52.1*	-6.2	-1.8	0.5	1
O=C(N/N=C/c1ccc(O)cc1)c1ccc(NC(=O)c2ccccc2Br)cc1	-3.2	3.3	-2.9	1	1
Cc1ccc(C(=O)Nc2nnc(C)s2)cc1	5.5	-0.6	58.5*	0.9	0.4
SMILES	Diaph inh CS	G6PDH CS	FLuc inh counter	Diaph act CS	FLuc act counter
CCc1ccc(NC(=O)c2cc(C)on2)cc1	9.2	0.0	61.2*	0.9	0.4
Cn1c(Cl)cnc1C1CC(=O)c2cc(Cl)ccc2O1 (configuration not stated)	6.8	12.7	0.0	0.9	1
COc1ccc(/C=N/c2nc3ccccc3n2C)cc1OC	14.6	-1.3	69.7*	0.9	0.3
COc1ccc(-c2nnc(SCc3cc(C)ccc3C)n2N)cc1	7.2	4.6	-9.0	0.9	1.1
CCc1ccc2oc(-c3cc(N)cc(C)c3O)nc2c1	3.9	-1.5	61.9*	1	0.4
CS(=O)(=O)N(CC(=O)N1CCCCCC1)c1ccc2c(c1)OCCO2	7.2	5.6	-12.2	0.9	1.1
CCN(CC)c1ccc(CN2CCCCCC2)cc1	-1.8	3.3	-1.9	1	1
O=C1CC(Sc2nnnn2C2CCCCC2)C(=O)N1c1ccccc1 (configuration not stated)	10.9	3.7	57.1*	0.9	0.4
COc1cccc(CNC(=O)CCC2CCCN(c3cc(C)nc(N4CCCC4)n3)C2)c1 (configuration not stated)	-14.7	3.4	0.4	1.1	1
COc1ccc(CCN(Cc2cc3ccc(C)cc3n3nnnc23)C(C)=O)cc1OC	15.8	5.6	-4.3	0.8	1
Cc1ccc(-c2nc(N/N=C/c3cccc([N+](=O)[O-])c3)c3ccccc3n2)cc1	14.9	-2.8	81.6*	0.9	0.2
CC(=O)Nc1ccc(/C=C/c2ccc3c([N+](=O)[O-])cccc3n2)cc1	5.0	1.1	23.2	0.9	0.8
N/C(=N\N=C\c1cccc(O)c1)c1nonc1N	5.5	-0.3	40.2	0.9	0.6
Cc1ccc(Cl)cc1N1CCN(C(=O)Cc2ccc(-n3c(=O)[nH]c4ccsc4c3=O)cc2)CC1	18.2	18.4	-5.3	0.8	1.1
CC(C)NC(=O)CN1CCN(Cc2nc(C(c3ccccc3)c3ccccc3)no2)CC1	14.1	13.2	-8.3	0.9	1.1
CCOC(=O)C1=C(C(F)(F)F)Nc2ncnn2C1c1ccc(OC)cc1OC (configuration not stated)	12.8	-2.6	-3.7	0.9	1
NNc1nc(-c2ccccc2Cl)nc2sc3c(c12)CCCC3	14.7	5.2	81.9*	0.9	0.2
Cc1cc(C(=O)Nc2ccc3c(c2)OCCO3)c2ccccc2n1	6.0	4.8	-5.1	0.9	1.1
c1coc(C2=Nc3cccc4cccc(c34)N2)c1	60.1*	46.0	9.8	0.4	0.9
CC(=O)Nc1cc2nn(-c3ccccc3)nc2cc1Cl	8.1	8.0	55.9*	0.9	0.4
CSc1ccc(/C=N/NC(=O)c2cc(O)cc(O)c2)cc1	2.6	10.0	73.5*	1	0.3
CCOC(=O)c1ccc(NC(=O)c2cc3ccccc3o2)cc1	11.6	6.5	4.4	0.9	1
NC(=S)Nc1ccc2cn[nH]c2c1	8.5	4.9	-4.6	0.9	1
CC(C)(C)c1nnc(NC(=O)c2ccc(Cl)nc2)s1	-6.9	4.0	0.7	1.1	1
Cc1occc1-c1nnc(SCC(=O)c2cc3ccccc3oc2=O)o1	51.0*	-0.7	-11.0	0.5	1.1
Cc1ccc(SCc2cn3c(C)csc3n2)cc1	1.3	-1.8	63.6*	1	0.4

Assay outcomes as filed in PubChem.
